In general, IC50 refers to the concentration needed to halve the response being measured. A higher IC50 goes with weaker potency.

A value given as a limit tells only on which side of the number the result lay.

Series [1] is described as follows: Cytotoxicity was evaluated against LS174T-stCPG2(Q)3-expressing cell clone. The conditions noted are these: Homo sapiens. The class given is functional. The gist of the method: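 LS174T colon cells stably transfected with surface-tethered mutant CPG2 (stCPG2(Q)3) plasmid; 2 × 10^6 cells seeded, confluent at 48 h. Compound added from DMSO stock in full medium, a similar dose re-added after 1 h, then 20 h more. Cells reseeded in quadruplicate at ~2 × 10^3/well, grown to control confluence; sulforhodamine-B at 590 nm, IC50 by interpolation.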

Series [2] in a line: Kinetic parameter(rate of catalysis) was evaluated. Type of series: ADME.
The nature of series [3]: Kinetic parameter (half-life prodrug/drug) was evaluated. Type of series: ADME. In outline: (§1)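 10 mM stocks diluted 100-fold to 100 µM in CPG2 assay buffer (100 mM Tris-HCl pH 7.3, 260 µM ZnCl2) at 37 °C. Remaining starting material followed by isocratic C18 HPLC in 10 mM ammonium acetate pH 5.0/methanol, UV at compound-specific wavelength, via repeat injections every 7.5 min or fresh-vial injections every 1 min.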

A short description of series [4]: Kinetic parameter (half-life) was evaluated; NA ='Not applicable'. The class given is ADME. The gist of the method: as §1

As to `CS(=O)(=O)OCCN(CCCl)c1ccc(C(=O)O)cc1`, half-maximal inhibition in series [1] (IC50) required 27.8 µM.
Turning to `Nc1ccc(N(CCF)CCF)cc1`, the midpoint of inhibition in series [1], the IC50, lay at 121 µM.
The compound `O=C(O)CC[C@H](NC(=O)Nc1ccc(COC(=O)Nc2ccc(N(CCF)CCF)cc2)cc1)C(=O)O` displayed an IC50 in series [1] of 184 µM. In series [2], this compound had a k cat of 50 s⁻¹. The T1/2 in series [3] stood at 0.4 min.
On to `O=C(O)CC[C@H](NC(=O)Oc1ccc(COC(=O)Nc2ccc(N(CCF)CCF)cc2)cc1)C(=O)O`, for which the T1/2 result in series [4] was “Not Active”. For the same compound, the IC50 in series [1] was found to be 257 µM. The compound further yielded a k cat in series [2] of 50 s⁻¹.
`O=C(O)CC[C@H](NC(=O)Nc1ccc(CO)cc1)C(=O)O` gave a k cat in series [2] of 65.4 s⁻¹.
As to `Oc1ccc(N(CCF)CCF)cc1`, in series [4], the T1/2 result is given as “Not Active”. The IC50 in series [1] amounted to 323 µM.
As for `O=C(O)CC[C@H](NC(=O)Oc1ccc(COC(=O)Oc2ccc(N(CCF)CCF)cc2)cc1)C(=O)O`, in series [4], the T1/2 result is reported as “Not Active”. For the same compound, in series [1], 128 µM corresponded to half-maximal inhibition (IC50). This compound also came in with a k cat in series [2] of less than 10 s⁻¹.
`O=C(O)CC[C@H](NC(=O)Oc1ccc(COC(=O)Oc2ccc(N(CCCl)CCCl)cc2)cc1)C(=O)O` registered a half-inhibitory concentration (IC50) in series [1] of 0.42 µM. In series [2], this compound showed a k cat of less than 10 s⁻¹. The T1/2 in series [3] came out at 13.7 min.
`O=C(O)CC[C@H](NC(=O)Nc1ccc(COC(=O)Oc2ccc(N(CCF)CCF)cc2)cc1)C(=O)O` gave an IC50 in series [1] of 264 µM. In addition, in series [3], the T1/2 is recorded as less than 10 min.
As to `O=C(O)CC[C@H](NC(=O)Nc1ccc(COC(=O)Oc2ccc(N(CCCl)CCCl)cc2)cc1)C(=O)O`, in series [1], the IC50 worked out at 0.48 µM. In series [2], this compound gave a k cat of less than 10 s⁻¹. Further, the T1/2 in series [3] was 0.3 min.
For the compound `O=C(O)CC[C@H](NC(=O)Nc1ccc(COC(=O)Nc2ccc(N(CCCl)CCCl)cc2)cc1)C(=O)O`, half-maximal inhibition in series [1] (IC50) was put at 0.46 µM. Besides, the k cat in series [2] is 50 s⁻¹. The T1/2 in series [3] came to 7.6 min.
The compound `O=C(O)CC[C@H](NC(=O)Oc1ccc(COC(=O)Nc2ccc(N(CCCl)CCCl)cc2)cc1)C(=O)O` returned an IC50 in series [1] of 0.62 µM. For the same compound, the k cat in series [2] was less than 10 s⁻¹. Also, the T1/2 in series [3] is recorded as 8.1 min.
Take `O=C(O)CC[C@H](NC(=O)Oc1ccc(CO)cc1)C(=O)O`: the T1/2 result in series [4] is reported as “Not Active”. The compound further had a k cat in series [2] of 140 s⁻¹.

The values are drawn from ChEMBL document CHEMBL1131298 (J Med Chem, 1998).
